This test has as its target wild type (NL4-3) HIV-1 protease (Human immunodeficiency virus type 1 group M subtype B, UniProt P12497). Kind of test: FRET-based enzyme inhibition assay, wild type. The format is biochemical. The method in brief: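 Commercial wild-type NL4-3 HIV-1 protease, supplied at 0.3 mg/ml, assayed by FRET with a fluorogenic HIV-1 substrate. Peptide test compounds carry a reduced (-CH2-NH-) bond in place of the labile peptide bond so the protease cannot cleave them. IC50 is the average of three independent experiments, with SD.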

Non-standard residues stand in square brackets, D forms with d. Residues, ends and D or L forms follow the SMILES beside them. Nle = CCCC[C@H](N)C(=O)O

This passage reports IC50 results from PMC4288442 (Biochemical and biophysical research communications, 2013).

One may read the IC50 as the concentration that gives 50% inhibition. `CCCC[C@H](NC(=O)[C@H](C)NC(=O)[C@H](CCC(=O)O)NC(=O)[C@@H](N)Cc1ccccc1)C(=O)O` [Compound 7a, Phe-Glu-Ala-Nle] (H-FEA[Nle]-OH) had an IC50 of over 1000 nM.
For `CC(C)C[C@H](NC(=O)[C@@H](NC(=O)[C@@H](N)CCCNC(=N)N)C(C)C)C(=O)O` [Compound 7b, Arg-Val-Leu] (H-Arg-Val-Leu-OH) the value was over 1000 nM.
